Screens: PubChem BioAssay, Johns Hopkins Ion Channel Center
RGS4 inh: inhibitors of human RGS4. HEK293 M3R/RGS4 inducible, Fluo-4 calcium flux; active compounds read high; triggered by carbachol at its EC20. B-score at 10 µM. 0.45% of 310,000 active. P49798;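 active = B-score, a plate-corrected calcium signal, over three deviations above library mean, with baseline fluorescence within five deviations of library mean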;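 note: RGS4 expression induced by doxycycline in cells with stable M3 receptor; B-score is computed from the integrated fluorescence ratio over baseline after carbachol; higher B-score means a larger calcium signal and so more RGS4 inhibition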
Target sequence (P49798 whole entry, looked up): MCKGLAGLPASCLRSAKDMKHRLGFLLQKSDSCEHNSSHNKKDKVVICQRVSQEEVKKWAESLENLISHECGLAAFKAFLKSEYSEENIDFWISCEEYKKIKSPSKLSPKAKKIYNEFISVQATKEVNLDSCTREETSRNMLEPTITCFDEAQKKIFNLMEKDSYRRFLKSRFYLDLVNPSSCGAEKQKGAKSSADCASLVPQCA
MrgX1 agonist: human MrgX1 receptor agonism, primary screen; Q96LB2; MrgX1-HEK293 cells, Fluo-4 calcium fluorescence, agonist mode; active compounds read high; B-score at 10 µM; 0.44% of 310,000 active;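 active = calcium response B-score plate-corrected fluorescence ratio at least 3 library SD, with starting fluorescence B-score inside 5 SD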
Target sequence (Q96LB2 whole entry, looked up): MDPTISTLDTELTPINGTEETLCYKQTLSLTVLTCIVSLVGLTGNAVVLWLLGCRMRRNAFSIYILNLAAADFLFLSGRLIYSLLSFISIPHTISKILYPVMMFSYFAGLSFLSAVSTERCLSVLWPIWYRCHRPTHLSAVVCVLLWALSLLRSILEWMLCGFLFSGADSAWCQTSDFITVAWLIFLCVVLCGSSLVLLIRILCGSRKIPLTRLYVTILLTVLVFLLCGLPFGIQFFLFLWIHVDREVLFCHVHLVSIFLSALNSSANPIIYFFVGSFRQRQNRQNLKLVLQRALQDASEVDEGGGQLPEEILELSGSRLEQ
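Material: MrgX1-expressing HEK293 cells / Dosing: compound as first of three additions / Incubation: overnight seeding, then 1 h dark dye loading / Signal: Fluo-4 NW calcium fluorescence / Evaluation: B-scored fluorescence response ratio / Benchmarks: positive and negative control wells on each plate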
RGS4 pot: potentiators or activators of RGS4; HEK293 M3R/inducible RGS4, carbachol calcium flux Fluo4; active compounds read low; B-score at 10 µM; 0.92% of 310,000 active;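 active = B-score of the integrated calcium signal more than 4 SD below the library mean, with starting fluorescence not abnormally high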;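 note: negative B-score means reduced calcium response which marks RGS4 activation or potentiation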
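Material: Inducible-RGS4 HEK293 cells carrying M3 receptor; also added: carbachol at ECmax as muscarinic agonist stimulus; incubation: compound preincubation 20 min at room temperature before agonist; signal: Fluo4-AM (2 µM) calcium-flux fluorescence, kinetic read; measure: integrated calcium ratio converted to B score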
MrgX1 antagonist: antagonists of human MrgX1 receptor; B-score at 10 µM; MRGX1-HEK293 calcium flux, Fluo-4, BAM8-22 antagonism; active compounds read low; 1.3% of 310,000 active; Q96LB2;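 active = calcium-response B-score plate-corrected more than 3 library SD below zero, starting fluorescence within 5 deviations, no agonist response on first addition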;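 note: peak minus trough fluorescence over baseline after final BAM8-22 challenge near maximal dose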
MrgX1 PAM: human MrgX1 positive allosteric modulation, primary screen | B-score at 10 µM | MrgX1-HEK293, Fluo-4 calcium flux, FDSS; active compounds read high | 0.63% of 310,000 active;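 active = plate-corrected calcium response at least 3 library SD above typical, normal starting fluorescence, not activating the receptor alone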;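 note: compound read alongside a low EC10 to EC30 dose of BAM8-22 agonist; peak minus trough fluorescence over baseline measured at the second addition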
Each line names hits and unclear results; the compound was inactive in the other large screens. Only some compounds are listed: those with a hit (about 3.5% of all), similar ones and a draw of the others.

Cc1nc(NS(=O)(=O)c2ccccc2)sc1C(=O)NNS(=O)(=O)c1ccccc1	none
Nc1nc(-c2ccccc2)c(-c2ccc([N+](=O)[O-])cc2)s1	MrgX1 antagonist -5.1
O=C(NN1C(=O)/C(=C\c2cccnc2)SC1=S)C(c1ccccc1)c1ccccc1	RGS4 pot -7.3
Cc1ccc(S(=O)(=O)NCC(=O)N/N=C/c2ccccc2O)cc1	MrgX1 antagonist -5.4
COc1cc(/C=N/Nc2ccc(C(F)(F)F)cn2)ccc1O	MrgX1 PAM 7.51
COC(=O)c1cc(S(=O)(=O)N2CCOCC2)c(Cl)cc1N1CCOCC1	none
CC(Oc1ccccc1)C(=O)N1CCN(C(=O)C(C)Oc2ccccc2)CC1 (centres undefined)	none
CC(C)(C)c1ccc(-n2ncc3c2CCCC3NC(=O)c2ccncc2)cc1 (centres undefined)	RGS4 pot -8.9
COc1ccc(COC(=O)CCS(=O)(=O)c2ccc(C)cc2)cc1	none
COCCn1c(C)cc(C(=O)COC(=O)CNC(=O)c2ccccc2)c1C	MrgX1 antagonist -5
Cc1sc2ncnc(NCC(O)c3ccccc3)c2c1C (centres undefined)	none
CCOC(=O)C1=C(C)N(CC(C)C)C(=O)/C1=C\c1ccc(OCC(=O)Nc2ccccc2)cc1	RGS4 pot -7.1
COc1cc2c(cc1OC)/C(=C/C(=O)c1ccc(OC)c([N+](=O)[O-])c1)NCC2	RGS4 pot -7.29, MrgX1 antagonist -4.58
COc1ccccc1-c1coc2cc(O)cc(O)c2c1=O	MrgX1 agonist 34
Cc1ccc(S(=O)(=O)NN2C(=O)/C(=C\c3ccc(Cl)cc3)SC2=S)cc1	none
CC(C)(C)C1CCc2c(C(=O)N/N=C/c3cccs3)csc2C1 (centres undefined)	none
COc1ccc(C(=O)NNC(=S)NC(=O)c2ccc(Cl)cc2)cc1	MrgX1 agonist 122, RGS4 pot -8
COc1ccc(CNC(=O)C(C#N)c2nc3ccccc3nc2N2CCN(C)CC2)cc1 (centres undefined)	none
CCN(CC)CCNC(=O)c1cc([N+](=O)[O-])c(N(C)C)cc1OC	none
CC(C)c1ccccc1NC(=O)CNCCOc1ccccc1F	RGS4 pot -7.2
OC1(C#CCN2CCCC2)c2ccccc2-c2ccccc21	RGS4 pot -6.99
Cc1cccc(NC(=S)N(Cc2cccs2)Cc2cc3cc(C)cc(C)c3[nH]c2=O)c1	MrgX1 antagonist -5.45
CC1CCCN(CCOCCOc2ccc(Br)cc2Cl)C1 (centres undefined)	RGS4 pot -7.5
COc1cc(CNC(C)(C)C)cc(Br)c1OCc1cccs1	MrgX1 antagonist -6.1
C=CCNC(=O)C(=O)c1c(-c2ccccc2)[nH]c2ccccc12	none
Cc1cccc(N2CCN(C(=O)CCCn3c(=O)c4cccn4c4cccnc43)CC2)c1C	none
CC(CNC(=O)c1cccs1)c1ccc([N+](=O)[O-])cc1 (centres undefined)	MrgX1 antagonist -4.6
CCOc1ccccc1NCc1nnc(-c2ccccc2)o1	RGS4 pot -7.5
O=C(CCCCCN1C(=O)[C@@H]2Cc3ccccc3CN2C1=O)Nc1cccc(F)c1	RGS4 pot -7.51
COc1ccc([C@H]2[C@H](C(=O)C(C)(C)C)N3N=Cc4ccccc4C3C23C(=O)OC(C)(C)OC3=O)cc1 (some centres undefined)	MrgX1 antagonist -6.1
CCN(CC)CCNc1ccnc2cc(Cl)ccc12	none
C=C(C)CC1(NC(C)c2ccccc2)CCCCC1 (centres undefined)	none
OC(CC#CCN1CCOCC1)(c1ccccc1)c1ccccc1	none
CC(=O)Oc1cccc(N2C(=O)c3cccc4c([N+](=O)[O-])ccc(c34)C2=O)c1	MrgX1 antagonist -8.37
Cc1nc(NCC(c2ccccc2)N(C)C)c2c(C)c(C)sc2n1 (centres undefined)	RGS4 pot -9.5
Cc1c(C)n2c(SCC(=O)Nc3ccc4c(c3)OCCO4)nnc2[nH]c1=O	none
O=C(Nc1cccc(Cl)c1)c1cc(N=Nc2ccc([N+](=O)[O-])cc2Cl)ccc1O	MrgX1 antagonist -4.62
C[C@H](O)C(=O)C1=Nc2c(nc(N)[nH]c2=O)NC1	none (no result: RGS4 inh, RGS4 pot)
Nc1c(C(=O)N/N=C/c2ccccc2Cl)oc2nc(-c3ccccc3)cc(-c3ccco3)c12	MrgX1 antagonist -7.7
CCN(CC)CCCNc1ncnc2ccccc12	none
O=C(COC(=O)[C@H](Cc1ccccc1)NC(=O)c1ccco1)NCc1ccccc1	none
N=C1SCC(=O)N1c1ccccc1Cl	none
CCOc1ccc(/C=C2\SC(=S)N(C(C(=O)O)c3ccccc3)C2=O)cc1OC (centres undefined)	none
O=C(CCl)N=c1sccn1Cc1ccccc1Cl	RGS4 pot -7.3
N#C/C(=C\C=C\c1ccccc1[N+](=O)[O-])C(=O)NC1CCCCC1	MrgX1 PAM 14
Cc1ccc(C(=O)OCC(=O)Nc2sc3c(c2C#N)CCCCC3)cc1NC(=O)c1ccco1	none
CC(=O)c1sc(-c2ccc(Cl)cc2)cc1N	none
COc1cccc(Nc2ncnc3sccc23)c1	none
O=C(O)c1ccc(NS(=O)(=O)c2ccc(NC(=O)c3ccccc3Cl)cc2)cc1	none
CCOC(=O)c1c(-c2ccco2)csc1NC(=O)COC(=O)c1cnccn1	none
O=C(CC1c2ccccc2Oc2ccccc21)NCc1ccco1	none
O=C(/C(N=Nc1cccc(C(F)(F)F)c1)=C(/O)c1cccs1)C(F)(F)F	RGS4 pot -9.2
CCc1nnc(NC(=O)c2ccc(COc3ccccc3Cl)o2)s1	none
COc1cc(/C=C2/C(=N)N3N=C(CC(=O)N4CCOCC4)SC3=NC2=O)ccc1OCc1ccc(F)cc1	MrgX1 PAM 16
O=C(CN1C(=O)S/C(=C\c2ccccc2F)C1=O)Nc1ccccc1O	none
COc1ccc(CCCc2n[nH]c(=S)o2)cc1	none
Cc1cccc(NC(=O)CN2C(=O)S/C(=C\C(=O)Nc3ccc(Cl)cc3)C2=O)c1	MrgX1 antagonist -5.74
CCN1C(=S)SC(=O)C1=C1C=C(C)N(CCO)C(C)=C1	MrgX1 agonist 38
COc1ccc(N=c2ssnc2Cl)cc1	MrgX1 agonist 27
Cc1noc(NS(=O)(=O)c2ccc(NC(=O)c3cc(-c4ccccc4Cl)nc4ccccc34)cc2)c1C	MrgX1 agonist 39.4
O=C1N/C(=C\c2ccc(N3CCOCC3)c(F)c2)C(=O)N1Cc1ccccc1	MrgX1 antagonist -8.62
Cc1ccc(S(=O)(=O)N(C)CC(=O)O/N=C(\N)c2ccc([N+](=O)[O-])cc2)cc1	none
O=C(NNS(=O)(=O)c1ccc2ccccc2c1)C1CCN(Cc2ccccc2)CC1	none
CCOC(=O)N1CCN(c2cc(=O)n(-c3cccc(Br)c3)c(=O)[nH]2)CC1	none
Cc1sc2ncnc(NCC(c3ccccc3)N(C)C)c2c1C (centres undefined)	RGS4 pot -7.5
OC(c1ccccn1)C1CCN(Cc2nc(C(c3ccccc3)c3ccccc3)no2)CC1 (centres undefined)	none
CCOc1ccc(NS(=O)(=O)c2ccc(NC(=S)NC(=O)C(C)C)cc2)cc1	none
C[C@]12C(=O)N(c3ccc(C(F)(F)F)cc3)C(=O)N1[C@@H]1c3ccccc3OC[C@@H]1[C@H]2c1ccccc1	none
